Assay results: paper PMC4423805 (Science (New York, N.Y.), 2015)

Columns and labels:
[1] = tested on: Runt domain; experiment: 15N-1H HSQC / STD NMR binding to Runt domain
[2] = Pharmacokinetics in mouse plasma; format: in vivo
[3] = tested on: CBFβ; experiment: 15N-1H HSQC / STD NMR binding to CBFβ; settings: upon addition of compound
[4] = molecular target: CBFβ-SMMHC binding to the RUNX1 Runt domain; experiment: FRET assay of CBFβ-SMMHC binding to RUNX1 Runt domain; settings: read-out: FRET IC50; 10 nM Cerulean-Runt domain and 10 nM Venus-CBFβ-SMMHC
Summary of the method: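 FRET binding assay with 10 nM Cerulean-RUNX1 Runt domain and 10 nM Venus-CBFβ-SMMHC titrated with test compound. Read-out is the emission intensity ratio at 525/474 nm. Untagged CBFβ (100 and 1000 nM) served as a dissociation reference. IC50 was fitted from the mean and SD of three independent measurements.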

[5] = tested on: primary human inv(16) AML samples; experiment: Colony-forming units, primary inv; format: cell-based
Summary of the method: (§1)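 Colony-forming unit assays on CD34+ purified primary human cells treated with the test compound at set concentrations (5 and 10 μM cited for inv(16) samples): inv(16) AML, normal-karyotype AML, or cord blood. Colonies are expressed as percent of DMSO vehicle control. Assays were run in triplicate, with SD; significance by unpaired t-test.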

[6] = Stability in liver microsomes; format: in vitro ADME
[7] = tested on: ME-1 cells; experiment: Annexin V and 7AAD viability staining, ME-1; format: cell-based, human; settings: read-out: ME-1 cell growth IC50, 48 hours
Summary of the method: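 ME-1 inv(16) cells exposed to the test compound across a dose range for 48 hours, then scored by annexin V and 7AAD viability staining. Values are normalized to the DMSO-treated group. Each point is the mean of triplicate experiments, with SD.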

[8] = tested on: RUNX1 occupancy at RUNX3, CSF1R, and CEBPA promoters; experiment: Chromatin immunoprecipitation of RUNX1 occupancy, ME-1 cells; format: cell-based, human; settings: 6 hours
Summary of the method: (§2)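 Chromatin immunoprecipitation of RUNX1 at the RUNX3, CSF1R and CEBPA loci in ME-1 and U937 cells treated with 1 μM test compound for 6 hours. Occupancy is expressed as fold enrichment relative to DMSO-treated cells. Data are means of triplicate experiments with SD; significance by unpaired t-test.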

[9] = tested on: CBFβ-RUNX1 binding; experiment: Coimmunoprecipitation of CBFβ-RUNX1 in ME-1 cells; format: cell-based, human; settings: 1 μM
Summary of the method: (§3)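 ME-1 cells treated with 1 μM test compound for 3 and 6 hours. RUNX1 association with CBFβ and with CBFβ-SMMHC was assessed by coimmunoprecipitation, and binding was quantified from three experiments.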

[10] = tested on: primary human inv(16) AML samples; experiment: Viability; format: cell-based; settings: 48 hours, 5 and 10 μM
Summary of the method: (§4)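 Primary human AML cells treated with test compound at set concentrations for 48 hours, and viability read by annexin V/7AAD relative to DMSO vehicle. Inv(16) material comprised four CD34+ purified samples; normal-karyotype AML samples were used as given. Each sample was the average of duplicate treatments, with mean and SD across samples.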

[11] = tested on: CBFβ-SMMHC-RUNX1 binding; experiment: Coimmunoprecipitation of CBFβ-SMMHC-RUNX1 in ME-1 cells; format: cell-based, human; settings: 1 μM, 6 hours
Summary of the method: as §3

[12] = tested on: CD34+ cord blood cells; experiment: Colony-forming units, CD34+ cord blood cells; format: cell-based, human
Summary of the method: as §1

[13] = molecular target: CBFβ-SMMHC; experiment: Isothermal titration calorimetry; format: binding; settings: read-out: dissociation constant (KD), ITC
Chain of CBFβ-SMMHC (Q13951 1-165 limits assumed): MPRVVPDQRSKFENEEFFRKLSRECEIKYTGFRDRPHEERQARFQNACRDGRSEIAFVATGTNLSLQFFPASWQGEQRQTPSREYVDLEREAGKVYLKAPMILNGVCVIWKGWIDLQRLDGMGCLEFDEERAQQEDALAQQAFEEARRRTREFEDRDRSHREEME

[14] = tested on: normal human bone marrow cells; experiment: MTT assay, normal human bone marrow cells; format: cell-based; settings: read-out: IC50 in normal human bone marrow cells, 48 hours
Summary of the method: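 Normal human bone marrow cells treated with a dose range of test compound for 48 hours and assessed by MTT conversion. Values are normalized to the DMSO-treated group. Each point is the mean of triplicate experiments, with SD.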

[15] = tested on: expression of RUNX3, CSF1R, and CEBPA; experiment: qRT-PCR expression of RUNX1 target genes, ME-1 cells; format: cell-based, human; settings: 6 or 12 hours
Summary of the method: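 qRT-PCR of RUNX3, CSF1R, CEBPA and control gene PIN1 in ME-1 and U937 cells treated with 1 μM test compound for 6 and 12 hours. Expression is normalized to the DMSO control group. Data are means of triplicate experiments with SD; significance by unpaired t-test.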

[16] = tested on: primary human AML samples with normal karyotype; experiment: Viability; format: cell-based; settings: 48 hours
Summary of the method: as §4

[17] = tested on: RUNX1 occupancy at RUNX3, CSF1R, and CEBPA promoters; experiment: Chromatin immunoprecipitation of RUNX1 occupancy, U937 cells; format: cell-based, human; settings: inv(16)-negative U937 cells, 1 μM
Summary of the method: as §2

[18] = tested on: Cbfb+/MYH11:Ras+/G12D leukemic cells; experiment: inv; format: in vivo, mouse; settings: 200 mg/kg of body weight per day for 10 days, days 5 to 15 posttransplantation
Summary of the method: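 Mice (n = 11 per group) were transplanted with 2 × 10^3 Cbfb+/MYH11;Ras+/G12D leukemic cells. After 5 days for engraftment, they received DMSO vehicle or 200 mg/kg/day test compound for 10 days (days 5–15 post-transplant). Disease latency was followed by Kaplan-Meier survival.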

[19] = tested on: 11 human leukemia cell lines; experiment: Panel of 11 human leukemia cell lines; format: cell-based
[20] = tested on: RUNX1, CBFβ, and CBFβ-SMMHC; experiment: Protein stability of RUNX1, CBFβ and CBFβ-SMMHC; format: cell-based
[21] = tested on: primary human AML samples with normal karyotype; experiment: Colony-forming units, normal karyotype AML samples; format: cell-based
Summary of the method: as §1

[22] = Toxicity after 7 days of administration; format: in vivo
[23] = molecular target: RUNX1, endogenous in ME-1 cells (human (endogenous in ME-1)) (UniProt Q01196); experiment: co-IP
Chain of RUNX1, endogenous in ME-1 cells (human (endogenous in ME-1)) (Q01196 whole entry): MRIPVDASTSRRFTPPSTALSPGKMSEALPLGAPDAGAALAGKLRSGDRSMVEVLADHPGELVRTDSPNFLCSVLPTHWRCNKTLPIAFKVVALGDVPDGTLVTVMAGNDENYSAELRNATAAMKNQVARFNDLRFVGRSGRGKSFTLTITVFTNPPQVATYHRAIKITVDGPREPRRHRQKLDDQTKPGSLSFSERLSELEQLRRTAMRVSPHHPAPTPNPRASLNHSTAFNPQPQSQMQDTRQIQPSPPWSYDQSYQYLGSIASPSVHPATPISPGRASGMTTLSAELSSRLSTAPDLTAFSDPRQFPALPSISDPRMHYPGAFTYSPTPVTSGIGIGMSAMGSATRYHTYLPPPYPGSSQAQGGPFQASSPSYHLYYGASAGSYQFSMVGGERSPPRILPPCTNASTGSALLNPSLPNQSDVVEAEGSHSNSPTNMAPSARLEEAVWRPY

With `COc1ccc2nc(-c3ccccn3)[nH]c2c1` [AI-4-57] the “interaction with Runt domain by NMR” value [1] was “No interaction was observed”, the “half-life (t½)” value [2] was 0.617 h and the “chemical shift changes in HSQC spectrum of CBFβ” value [3] was “chemical shift perturbations”. The IC50 [4] was 22000 ± 8000 nM.
In the case of `FC(F)(F)Oc1ccc2nc(-c3ccccn3)[nH]c2c1` [AI-10-47], the “change in CFUs of inv(16) AML cells” value [5] is reported as “no change”, the IC50 [4] is reported as 2000 ± 30 nM and the “stability in liver microsomes” value [6] is reported as “reduced the metabolic liability”.
With AI-10-49 the IC50 [7] was 600 nM, the “RUNX1 occupancy at CEBPA promoter” value ([8]; 1 μM, relative to DMSO) was 8 fold and the “RUNX1 occupancy at CSF1R promoter” value ([8]; 1 μM, relative to DMSO) was 2.2 fold. The “RUNX1 occupancy at RUNX3 promoter” value ([8]; 1 μM, relative to DMSO) was 8 fold, the “RUNX1 occupancy at control loci” value [8] was “no enrichment was observed” and the “effect on CBFβ-RUNX1 association” value [9] was “only a modest effect”. The “viability of inv(16) patient cells” value [10] was “reduced”, the “half-life (t½)” value [2] was 6.33 h and the “dissociation of RUNX1 from CBFβ-SMMHC” value [11] was 90%. For the same compound, the “change in CFUs of CD34+ cord blood cells” value [12] was “no change”, the “inhibition of CFUs of inv(16) AML cells” value ([5]; 5 μM) was 40% and the “inhibition of CFUs of inv(16) AML cells” value ([5]; 10 μM) was 60%. For the same compound, the Kd [13] was 168 nM, the IC50 [14] was > 25000 nM and the “expression of RUNX3, CSF1R, and CEBPA” value ([15]; 1 μM) was “increased expression”. The “expression of control gene PIN1” value [15] was “no effect”, the “viability of normal karyotype AML samples” value [16] was “not affected” and the “RUNX1 occupancy increase in U937 cells” value [17] was “Neither”. The “median latency (survival)” value [18] was 61 days, the IC50 [4] was 260 ± 10 nM and the “sensitivity of leukemia cell line panel” value [19] was “ME-1 cells were the only cell line highly sensitive”. The “stability of RUNX1, CBFβ, and CBFβ-SMMHC” value [20] was “not affected”, the “change in CFUs of AML cells with normal karyotype” value [21] was “no change” and the toxicity [22] was “no evidence of toxicity”.
For CBFβ-SMMHC, endogenous in ME-1 cells, the percent dissociation with AI-10-49 (1 μM, 6 hours) [23] was 90%.
